Active and inactive are the calls of the source. No cut-off for these calls is given here.
What was measured:
[1] = test system: LN-229; assay: Induction of apoptosis in human LN229 cells assessed as apoptotic cells at cytotoxic IC50 measured after 48 hrs by Annexin V-FITC/propidium iodide staining based flow cytometry (reference value: 29.3%); format: functional
[2] = Inhibition of RTK/PI3K/AKT/mTOR signaling in human U87 cells assessed as down regulation of ABCB8 gene expression at cytotoxic IC50 measured after 48 hrs relative to control; format: cell-based; settings: U-87MG ATCC
Method in brief: (§1)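 U87 cells grown in MEM with 10% FBS at 37°C, 5% CO2. Cells exposed to IC50 of test compound for 48 hrs, alongside untreated and cisplatin controls, each condition in triplicate. RNA isolated and profiled; differential expression called with DESeq2 (q-value < 0.05, fold change > 1.5), fold change versus untreated.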

[3] = test system: U-87 MG; assay: Induction of apoptosis in human U87 cells assessed as change in ERN1 gene expression at cytotoxic IC50 measured after 48 hrs […] relative to control; format: functional, U-87MG ATCC; method in brief: as §1
[4] = Inhibition of RTK/PI3K/AKT/mTOR signaling in human U87 cells assessed as down regulation of NXF1 gene expression at cytotoxic IC50 measured after 48 hrs relative to control; format: cell-based; settings: U-87MG ATCC
Method in brief: (§2)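 Cells were exposed for 48hrs at 37°C in humidified 5% CO₂ to the compound at its previously determined IC₅₀, with Cisplatin at its IC₅₀ and an untreated negative control alongside. Each condition was run in triplicate. RNA was isolated from all samples by the same protocol. Genes were called differentially expressed by DESeq2 at q-value < 0.05 and fold change > 1.5.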

[5] = Inhibition of RTK/PI3K/AKT/mTOR signaling in human U87 cells assessed as down regulation of FAM222A gene expression at cytotoxic IC50 measured after 48 hrs relative to control; format: cell-based; settings: U-87MG ATCC; method in brief: as §1
[6] = test system: U-87 MG; assay: Induction of DNA damage in human U87 cells assessed as change in FANCI gene expression at cytotoxic IC50 measured after 48 hrs […] relative to control; format: functional, U-87MG ATCC
Method in brief: (§3)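 U87 expression profiling. Cells incubated 48hrs at 37°C, 5% CO₂ with the IC₅₀ concentration, alongside a cisplatin and an untreated control, in triplicate. RNA was isolated by one common protocol and profiled. DEGs were called with DESeq2 (q < 0.05, fold change > 1.5) and expressed as fold change versus untreated.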

[7] = test system: U-87 MG; assay: Cell cycle arrest in human U87 cells assessed as change in CDK7 gene expression at cytotoxic IC50 measured after 48 hrs […] relative to control; format: functional, U-87MG ATCC; method in brief: as §3
[8] = Inhibition of RTK/PI3K/AKT/mTOR signaling in human U87 cells assessed as up regulation of Rab acceptor 1 gene expression at cytotoxic IC50 measured after 48 hrs relative to control; format: cell-based; settings: U-87MG ATCC
Method in brief: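 U87 cells were exposed for 48 hrs at 37°C under 5% CO₂, with cisplatin and untreated controls, all in triplicate. RNA was isolated by the same protocol for every sample and expression profiled from mapped reads. Differential expression against untreated cells was called in DESeq2 (q-value < 0.05, fold change > 1.5).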

[9] = Inhibition of RTK/PI3K/AKT/mTOR signaling in human U87 cells assessed as up regulation of neuron navigator 1 gene expression at cytotoxic IC50 measured after 48 hrs relative to control; format: cell-based
[10] = Inhibition of RTK/PI3K/AKT/mTOR signaling in human U87 cells assessed as down regulation of TEX14 gene expression at cytotoxic IC50 measured after 48 hrs relative to control; format: cell-based; settings: U-87MG ATCC; method in brief: as §2
[11] = test system: U-87 MG; assay: Induction of apoptosis in human U87 cells assessed as change in BCL2L1 gene expression at cytotoxic IC50 measured after 48 hrs […] relative to control; format: functional, U-87MG ATCC; method in brief: as §1
[12] = Inhibition of RTK/PI3K/AKT/mTOR signaling in human U87 cells assessed as up regulation of COX19, cytochrome c oxidase assembly factor gene expression at cytotoxic IC50 measured after 48 hrs relative to control; format: cell-based; settings: U-87MG ATCC; method in brief: as §2
[13] = test system: U-87 MG; assay: Induction of apoptosis in human U87 cells assessed as change in TNFRSF10C gene expression at cytotoxic IC50 measured after 48 hrs […] relative to control; format: functional, U-87MG ATCC; method in brief: as §1
[14] = Inhibition of RTK/PI3K/AKT/mTOR signaling in human U87 cells assessed as down regulation of TSPAN33 gene expression at cytotoxic IC50 measured after 48 hrs relative to control; format: cell-based; settings: U-87MG ATCC; method in brief: as §2
[15] = test system: U-87 MG; assay: Induction of DNA damage in human U87 cells assessed as change in PLK2 gene expression at cytotoxic IC50 measured after 48 hrs […] relative to control; format: functional, U-87MG ATCC; method in brief: as §3
[16] = Inhibition of RTK/PI3K/AKT/mTOR signaling in human U87 cells assessed as down regulation of CCDC186 gene expression at cytotoxic IC50 measured after 48 hrs relative to control; format: cell-based; settings: U-87MG ATCC; method in brief: as §1
[17] = test system: LN-229; assay: Cell cycle arrest in human LN229 cells assessed as increase in accumulation at G1-phase at cytotoxic IC50 measured after 48 hrs by propidium iodide staining based fluorescence cell imaging analysis; format: functional
Method in brief: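 Cell cycle by PI staining. Cells seeded at 1×10^6 and grown overnight at 37°C, 5% CO₂, then exposed for 48hrs at their IC₅₀ concentration, with DMSO and cisplatin controls. Cells were trypsinized, washed in cold PBS and fixed in 70% ethanol at 4°C for 30 min. They were stained with PI in Triton X-100/RNase for 15 min at 37°C and imaged by fluorescence microscopy. Reported as mean ± S.E.M of triplicates.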

[18] = Inhibition of RTK/PI3K/AKT/mTOR signaling in human U87 cells assessed as up regulation of phosphofructokinase, platelet gene expression at cytotoxic IC50 measured after 48 hrs relative to control; format: cell-based
[19] = Inhibition of RTK/PI3K/AKT/mTOR signaling in human U87 cells assessed as down regulation of USP47 gene expression at cytotoxic IC50 measured after 48 hrs relative to control; format: cell-based; settings: U-87MG ATCC; method in brief: as §2
[20] = Inhibition of RTK/PI3K/AKT/mTOR signaling in human U87 cells assessed as down regulation of CHST3 gene expression at cytotoxic IC50 measured after 48 hrs relative to control; format: cell-based; settings: U-87MG ATCC; method in brief: as §1
[21] = Inhibition of RTK/PI3K/AKT/mTOR signaling in human U87 cells assessed as down regulation of DAGLB gene expression at cytotoxic IC50 measured after 48 hrs relative to control; format: cell-based; settings: U-87MG ATCC; method in brief: as §1
[22] = test system: U-87 MG; assay: Induction of apoptosis in human U87 cells assessed as change in PIDD1 gene expression at cytotoxic IC50 measured after 48 hrs […] relative to control; format: functional, U-87MG ATCC; method in brief: as §1
[23] = Inhibition of RTK/PI3K/AKT/mTOR signaling in human U87 cells assessed as up regulation of zinc finger protein 217 gene expression at cytotoxic IC50 measured after 48 hrs relative to control; format: cell-based; settings: U-87MG ATCC
[24] = Inhibition of RTK/PI3K/AKT/mTOR signaling in human U87 cells assessed as up regulation of solute carrier family 4 member 2 gene expression at cytotoxic IC50 measured after 48 hrs relative to control; format: cell-based; settings: U-87MG ATCC
[25] = Inhibition of RTK/PI3K/AKT/mTOR signaling in human U87 cells assessed as up regulation of RPL7L1 gene expression at cytotoxic IC50 measured after 48 hrs relative to control; format: cell-based; settings: U-87MG ATCC; method in brief: as §2

CC(=O)C(=NNc1ccccc1C#N)C(C)=O
Activity [1]: 57.3% | log2FC [2]: -0.871 | log2FC [3]: -1.369 | log2FC [4]: -1.44 | log2FC [5]: -1.4 | fold change (FC) [6]: 1.708 | fold change (FC) [7]: -1.609 | log2FC [8]: 0.839 | log2FC [9]: 0.879 | log2FC [10]: -3.88 | log2FC [11]: 0.9994 | log2FC [12]: 1.33 | log2FC [13]: 3.078 | log2FC [14]: -0.666 | fold change (FC) [15]: 1.28 | log2FC [16]: -0.865 | Activity [17]: Active | log2FC [18]: 0.662 | log2FC [19]: -0.615 | log2FC [20]: -1.06 | log2FC [21]: -0.876 | log2FC [22]: 2.467 | log2FC [23]: 1.37 | log2FC [24]: 1.04 | log2FC [25]: 0.536
